Assay results gathered from unrelated publications.
Lines come from different studies, so protocols differ.
Target: Dual specificity mitogen-activated protein kinase kinase 3 (MAP2K3, Homo sapiens, UniProt P46734)
One construct used (P46734 1-347): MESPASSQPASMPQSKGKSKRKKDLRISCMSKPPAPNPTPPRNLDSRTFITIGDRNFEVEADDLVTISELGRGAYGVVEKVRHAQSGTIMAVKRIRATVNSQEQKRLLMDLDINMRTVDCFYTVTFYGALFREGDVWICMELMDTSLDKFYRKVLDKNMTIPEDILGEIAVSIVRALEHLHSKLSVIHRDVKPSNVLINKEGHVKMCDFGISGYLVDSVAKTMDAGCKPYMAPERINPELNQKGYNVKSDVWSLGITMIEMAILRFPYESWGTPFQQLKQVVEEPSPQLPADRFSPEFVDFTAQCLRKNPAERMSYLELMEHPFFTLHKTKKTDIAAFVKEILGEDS

| Compound | observed | technique | concentration | remaining binding |
| --- | --- | --- | --- | --- |
| O=C(NCC1CCOCC1)c1n[nH]cc1NC(=O)c1c(F)cccc1F | binding | competition with immobilised ligand | 1 µM | 64% |
| COc1cnc(Nc2cccc(S(N)(=O)=O)c2)nc1N1CCN(c2ccccc2)CC1 | binding | competition with immobilised ligand | 1 µM | 79% |
| O=C(NCCCN1CCOCC1)c1ccc(Nc2nccc(-c3cc4ccccc4s3)n2)cc1 | binding | competition with immobilised ligand | 1 µM | 47% |
| CO[C@@H](C)c1c(Nc2ccc([C@H](N(C)C(=O)C3CCS(=O)(=O)CC3)C(F)(F)F)cc2)cnc2cc(Cl)nn12 | cell-free assay | competition with immobilised ligand | 1 µM | 93% |
| N[C@@H]1CCN(c2nccc(-c3cnn4ncccc34)n2)C1 | binding | – | 1 µM | 59% |
| Nc1cnc(N2CCc3cc(S(=O)(=O)Nc4c(F)cc(Cl)cc4F)cc(N4CCCC4=O)c32)nc1 | cell-free assay | competition with immobilised ligand | 1 µM | 100% |
| Nc1ncc2c(n1)-c1c([nH]c3ccc(C#CC4CC4)cc13)CCCC2 | binding | competition with immobilised ligand | 1 µM | 93% |
| C[C@H]1CCN(c2nccc(-c3cnn4ncccc34)n2)C1 | binding | – | 1 µM | 69% |
| c1ccc(N2CCN(Cc3nc4ccccc4[nH]3)CC2)nc1 | binding | competition with immobilised ligand | 1 µM | 96% |
| CN(C)c1nccc(-c2cnc3ncccn23)n1 | binding | – | 1 µM | 78% |
| CC1=C(C#N)[C@@H](c2ccc3[nH]nc(C)c3c2)C(C#N)=C(c2ccc(Cl)cc2)N1 | cell-free assay | competition with immobilised ligand | 1 µM | 53.5% |
| CN(c1nccc(-c2cnn3ncccc23)n1)C1CC1 | binding | – | 1 µM | 93% |
| Cn1nc(C(F)(F)F)cc1-c1cnc(N2CCc3cc(S(=O)(=O)Nc4c(F)cc(Cl)cc4F)cc(N4CCCC4=O)c32)nc1 | cell-free assay | competition with immobilised ligand | 1 µM | 82% |
| CC1CCCN1c1nccc(-c2cnn3ncccc23)n1 (stereo not shown) | binding | – | 1 µM | 84% |
| COc1ncc2cc3ccccc3nc2c1C#N | cell-free assay | competition with immobilised ligand | 5 µM | 74% |
| O=C(c1ccc(Nc2ncc(Cl)c(-c3ccc(Cl)s3)n2)cc1)N1CCC(N2CCCC2)CC1 | binding | competition with immobilised ligand | 1 µM | 15% |
| COc1cnc(Nc2cccc(S(N)(=O)=O)c2)nc1N1CCN(c2ccccc2)C(=O)C1 | binding | competition with immobilised ligand | 1 µM | 84% |
| CN(CCCC(F)(F)F)c1nccc(-c2cnn3ncccc23)n1 | binding | – | 1 µM | 99% |
| N#CC1(c2ccccn2)CCN(Cc2cc(C(=O)N3CCCC3)c(=O)n3ccccc23)CC1 | cell-free assay | competition with immobilised ligand | 1 µM | 81% |
| CN(C)c1nccc(-c2cnn3ncccc23)n1 | binding | – | 1 µM | 51% |
| O=C(c1ccc(Nc2ncc(Cl)c(-c3cc4ccccc4s3)n2)cc1)N1CCC(N2CCCC2)CC1 | binding | competition with immobilised ligand | 1 µM | 43% |
| C[C@@H](c1ccc(-n2cnc3c(N)ncnc32)cc1)N1CCc2nn(C)c(Cc3ccccc3)c2C1=O | binding | competition with immobilised ligand | 0.1 µM | 63% |
